Each structure is given as a SMILES string. pEC50, pIC50: −log10 of the molar value. Converted amounts (≈) assume the structure as drawn. Where only a bound is given, the exact number is not on record here.

19 molecules from ChEMBL document CHEMBL2407055, “4-Substituted 2-Hydroxyisoquinoline-1,3(2H,4H)-diones as a Novel Class of HIV-1 Integrase Inhibitors” (ACS Med Chem Lett, 2013) can be followed below.

In data set [1] the test system is Human immunodeficiency virus 1. Nature of the data set: Antiviral activity against HIV1 3B infected in human MT4 cells assessed as inhibition of virus-induced cytopathic effect by MTT assay. Type of data set: functional, organism-based. The following applies: Human immunodeficiency virus 1, 3B. The procedure, abridged: (§1)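 Anti-HIV-1 activity was measured in MT-4 cells. EC50 is the concentration that cuts HIV-1-induced cytopathic effect by 50%. CC50 is the concentration that lowers MT-4 cell viability by 50%. The therapeutic index is CC50/EC50.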
In general terms: Cytopathic effects are the visible damage that an infection or toxin causes in cultured cells.

The nature of data set [2]: Cytotoxicity against human MT4 cells by MTT assay. It is filed as cell-based. In outline:
as §1
Background: Formazan colour is commonly taken as a measure of viable cells.

The nature of data set [3]: Therapeutic index, ratio of CC50 for human MT4 cells to EC50 for HIV1 3B. It is filed as cell-based. The following applies: read-out: Ratio CC50/EC50. In outline:
as §1

The target of data set [4] is Human immunodeficiency virus type 1 reverse transcriptase (Human immunodeficiency virus 1, UniProt Q72547). Nature of the data set: Inhibition of HIV1 recombinant reverse transcriptase RNase H activity after 10 mins. In outline: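 In vitro assay of RT-associated RNase H function. IC50 is the concentration giving 50% inhibition of RNase H activity.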
The target of data set [5] is T1, Human immunodeficiency virus type 1 integrase (Human immunodeficiency virus 1, UniProt Q7ZJM1). The experiment in a line: Inhibition of HIV1 integrase overall inhibition using 5'-digoxigenin-labeled 5'-GACCCTTTTAGTCAGTGTGGAAAATCTCTAGCAGT-3' as substrate after 1 hr by ELISA. (In general: ELISA stands for enzyme-linked immunosorbent assay.)
T1 sequence (Q7ZJM1 whole entry): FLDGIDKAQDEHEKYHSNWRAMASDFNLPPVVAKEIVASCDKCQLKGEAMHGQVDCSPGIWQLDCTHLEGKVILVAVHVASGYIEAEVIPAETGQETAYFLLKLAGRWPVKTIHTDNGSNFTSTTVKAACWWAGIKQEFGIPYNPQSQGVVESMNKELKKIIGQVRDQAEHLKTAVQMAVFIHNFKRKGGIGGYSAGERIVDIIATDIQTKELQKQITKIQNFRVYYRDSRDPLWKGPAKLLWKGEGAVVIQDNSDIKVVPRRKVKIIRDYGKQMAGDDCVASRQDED
Data set [6] has as its target T1, Human immunodeficiency virus type 1 integrase. Nature of the data set: Inhibition of strand transfer activity of HIV1 integrase using pre-cleaved oligonucleotide as substrate after 1 hr by ELISA.
The target is the same in data set [7]. Nature of the data set: Inhibition of 3'-processing activity of HIV1 integrase using 32P-5'-TGTGGAAAATCTCTAGCAGT-3' and 5'-ACTGCTAGAGATTTTCCACA-3' as substrate after 1 hr by ELISA.
Data set [8] concerns the target Human immunodeficiency virus type 1 integrase (Human immunodeficiency virus 1) (UniProt Q7ZJM1). The experiment in a line: Ratio of IC50 for strand transfer activity of HIV1 integrase to IC50 for HIV1 integrase overall inhibition.
In data set [9] the target is T1, Human immunodeficiency virus type 1 integrase. Nature of the data set: Inhibition of HIV1 integrase binding to LEDGF.
A short description of data set [10]: Aqueous solubility of the compound in PBS at pH 7.4. It is filed as physicochemical.
A short description of data set [11]: n-octanol-PBS partition coefficient, log D of the compound at pH 7.4. Type of data set: physicochemical.
A short description of data set [12]: Protein binding in human plasma. Type of data set: ADME, cell-free. As to conditions: read-out: PPB.

Chain of Human immunodeficiency virus type 1 integrase (Human immunodeficiency virus 1) (Q7ZJM1 as listed by the source): as the sequence (Q7ZJM1 whole entry) above

As for `COc1ccc(NC(=O)C2C(=O)N(O)C(=O)c3ccccc32)cc1Cl` (stereo not given), the negative-log EC50 (pEC50) (as a rule, the negative decadic logarithm of the EC50, by convention in mol/L) in data set [1] was 5.48. Further, half-maximal cytotoxicity in data set [2] (CC50) was put at 12300 nM. Moreover, the selectivity ratio in data set [3] stood at 3.7. Also, the negative-log IC50 (pIC50) (commonly −log10 of the IC50, conventionally taken in molar units) was 4.78 in data set [4], 7.70 in data set [5], 6.56 in data set [6] and 5.80 in data set [7]. Moreover, the Ratio IC50 in data set [8] amounted to 10.
With `O=C(Nc1cccc(F)c1)C1C(=O)N(O)C(=O)c2ccccc21` (stereo not given), in [1], the negative-log EC50 (pEC50) is 5.61. For the same molecule, the CC50 (usually the concentration giving 50% cytotoxicity) in data set [2] is 64000 nM. The selectivity ratio in data set [3] was 25.9. For the same molecule, the figures for the pIC50 in [4], in data set [5] and in data set [6] were 5.14, 8.00 and 6.96, respectively. Moreover, the Ratio IC50 in data set [8] was 10.
Take `O=C(NCCc1ccc(F)cc1)C1C(=O)N(O)C(=O)c2ccccc21` (stereo not given): the negative-log EC50 (pEC50) in data set [1] is 5.29. Further, in [2], the CC50 turned out to be 124000 nM. Moreover, the selectivity ratio in data set [3] was determined as 24. The pIC50 in data set [5] is 7.52; in [6], 6.70.
As to `O=C1NC(=O)C(C(=O)NCc2ccc(F)cc2)c2ccccc21` (stereo not given), in data set [1], the pEC50 was less than 3.60. In addition, the CC50 in data set [2] was greater than 250000 nM. In addition, the negative-log IC50 (pIC50) in data set [5] was 3.70; in [6] it was 4.10.
`COc1ccc(CNC(=O)C2C(=O)N(O)C(=O)c3ccccc32)cc1` (stereo not given): the negative logarithm of the EC50 (pEC50) in data set [1] is 4.75. For the same molecule, the CC50 in data set [2] stood at 118000 nM. Further, in data set [3], the selectivity ratio was determined as 6.7. The figures for the negative-log IC50 (pIC50) in data set [5] and in data set [6] were 5.92 and 5.99, respectively.
For the molecule `COc1ccc(CCNC(=O)C2C(=O)N(O)C(=O)c3ccccc32)cc1OC` (stereo not given), the pEC50 in data set [1] was 4.15. In data set [2], this molecule returned a cytotoxic concentration (CC50) greater than 125000 nM. In addition, in data set [3], the selectivity ratio is greater than 1.8. Besides, the negative logarithm of the IC50 (pIC50) in data set [4] is 5.41; in [5], 6.31; in data set [6] it was 6.90.
Turning to `O=C(NCCc1ccc(O)c(O)c1)C1C(=O)N(O)C(=O)c2ccccc21` (stereo not given), the pEC50 in [1] was less than 4.20. Also, in data set [2], the half-maximal cytotoxic concentration (CC50) is 63000 nM. Further, the negative logarithm of the IC50 (pIC50) in data set [4] was 6.89; in [5] it was 6.17; in [6] it was 6.53.
`O=C(Nc1ccccc1)C1C(=O)N(O)C(=O)c2ccccc21` (stereo not given): the pEC50 in data set [1] is 5.31. For the same molecule, the half-maximal cytotoxic concentration (CC50) in data set [2] turned out to be 106000 nM. Moreover, the selectivity ratio in data set [3] is 21.3. For the same molecule, the negative-log IC50 (pIC50) is 6.51 in data set [5] and 6.14 in data set [6].
`COc1ccc(CNC(=O)C2C(=O)N(O)C(=O)c3ccccc32)c(OC)c1` (stereo not given): the pEC50 in data set [1] was 5.03. Further, half-maximal cytotoxicity in [2] (CC50) was put at 60400 nM. Moreover, in data set [3], the selectivity ratio was determined as 6.5. Also, the pIC50 is 6.20 in [4], 7.46 in data set [5] and 6.60 in data set [6]. Further, in [8], the Ratio IC50 was 10.
As to `CN(C(=O)C1C(=O)N(O)C(=O)c2ccccc21)c1ccccc1` (stereo not given), the pEC50 in data set [1] is less than 3.97. In addition, in data set [2], it took 107000 nM to reach half-maximal cytotoxicity (CC50). Also, the values for the pIC50 in data set [5] and in data set [6] were 5.28 and 5.25, respectively.
The corresponding values for `COc1ccc(CNC(=O)C2C(=O)N(O)C(=O)c3ccccc32)cc1OC` (stereo not given) are less than 3.90, 125000 nM, 6.63 and 6.51.
For `CN1C(=O)c2ccccc2C(C(=O)NCc2ccc(F)cc2)C1=O` (stereo not given) the same measures were less than 3.60, greater than 250000 nM, less than 3.60 and less than 3.60.
Take `Cc1ccc(CNC(=O)C2C(=O)N(O)C(=O)c3ccccc32)cc1` (stereo not given): in [1], the negative-log EC50 (pEC50) is 5.24. The molecule further came in with a 50% cytotoxic concentration (CC50) in [2] greater than 125000 nM. Further, in data set [3], the selectivity ratio is greater than 22. Besides, the pIC50 is 4.85 in [4], 7.12 in [5] and 7.08 in data set [6].
As for `O=C(Nc1ccc(F)cc1)C1C(=O)N(O)C(=O)c2ccccc21` (stereo not given), in data set [1], the pEC50 is 5.76. In [2], this molecule displayed a CC50 of 114000 nM. Further, the selectivity ratio in [3] is 65.4. In addition, the negative logarithm of the IC50 (pIC50) is 6.10 in data set [5] and 5.95 in data set [6].
Take `O=C(NCc1ccc(O)c(O)c1)C1C(=O)N(O)C(=O)c2ccccc21` (stereo not given): in data set [1], the negative-log EC50 (pEC50) is less than 4.96. The half-maximal cytotoxic concentration (CC50) in data set [2] is 11000 nM. Besides, the figures for the pIC50 in [4], in [5] and in [6] were 6.05, 6.69 and 6.59, respectively.
Consider `O=C(NCc1ccc(O)cc1O)C1C(=O)N(O)C(=O)c2ccccc21` (stereo not given), for which, in data set [1], the negative-log EC50 (pEC50) was 5.10. For the same molecule, in data set [2], the 50% cytotoxic concentration (CC50) is greater than 125000 nM. Further, the selectivity ratio in [3] is greater than 16. In addition, the pIC50 in data set [4] was 6.28; in data set [5], 7.46; in data set [6], 6.24; in data set [7], 5.63. Further, the Ratio IC50 in [8] came to 10.
In data set [2], `Cc1nnc(C(=O)NC(C)(C)c2nc(C(=O)NCc3ccc(F)cc3)c(O)c(=O)n2C)o1` registered a CC50 greater than 8000 nM.
For `O=C(NCc1ccc(F)cc1)C1C(=O)N(O)C(=O)c2ccccc21` (stereo not given), the pEC50 in data set [1] is 5.63. Moreover, the negative logarithm of the IC50 (pIC50) in [9] is less than 4.00; in data set [4] it was 6.44; in data set [5], 7.25; in [6] it was 7.00; in [7], 7.22. For the same molecule, the solubility (as a rule, the concentration that dissolves in the medium under given conditions) in [10] is 190 µM (≈ 62.4 µg/mL). This molecule gave a CC50 in data set [2] of 202000 nM. In addition, the selectivity ratio in data set [3] was determined as 86.3. The pH-dependent lipophilicity (logD) (commonly the decadic logarithm of the distribution of all forms, ionised or not, between an organic phase and buffer at a given pH) in [11] was found to be 0.56. Further, the fraction unbound in data set [12] turned out to be 0.001.
For the molecule `O=C(NCc1ccccc1)C1C(=O)N(O)C(=O)c2ccccc21` (stereo not given), the pEC50 in data set [1] was 5.51. The molecule also had a CC50 in data set [2] of 130000 nM. Further, the selectivity ratio in data set [3] came out at 41.7. Further, the pIC50 in [5] is 7.10; in data set [6], 7.52.
